Compounds with a hit are over-represented: about 3.9% of the library has one in this group of screens.
ANO1 block = mouse TMEM16A channel inhibition, primary screen; actives 1.2% (n = 310,000); normalized B-score (activity score, 25-100; higher = stronger inhibition) at 10 µM; Q8BHY3; HEK293 TMEM16A/YFP iodide influx fluorescence, ionomycin;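 active = ratio plate-corrected score three or more library SD toward inhibition, starting fluorescence score within five deviations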;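 note: score derived from kinetic fluorescence span divided by baseline fluorescence per well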
Target sequence (Q8BHY3 whole entry, looked up): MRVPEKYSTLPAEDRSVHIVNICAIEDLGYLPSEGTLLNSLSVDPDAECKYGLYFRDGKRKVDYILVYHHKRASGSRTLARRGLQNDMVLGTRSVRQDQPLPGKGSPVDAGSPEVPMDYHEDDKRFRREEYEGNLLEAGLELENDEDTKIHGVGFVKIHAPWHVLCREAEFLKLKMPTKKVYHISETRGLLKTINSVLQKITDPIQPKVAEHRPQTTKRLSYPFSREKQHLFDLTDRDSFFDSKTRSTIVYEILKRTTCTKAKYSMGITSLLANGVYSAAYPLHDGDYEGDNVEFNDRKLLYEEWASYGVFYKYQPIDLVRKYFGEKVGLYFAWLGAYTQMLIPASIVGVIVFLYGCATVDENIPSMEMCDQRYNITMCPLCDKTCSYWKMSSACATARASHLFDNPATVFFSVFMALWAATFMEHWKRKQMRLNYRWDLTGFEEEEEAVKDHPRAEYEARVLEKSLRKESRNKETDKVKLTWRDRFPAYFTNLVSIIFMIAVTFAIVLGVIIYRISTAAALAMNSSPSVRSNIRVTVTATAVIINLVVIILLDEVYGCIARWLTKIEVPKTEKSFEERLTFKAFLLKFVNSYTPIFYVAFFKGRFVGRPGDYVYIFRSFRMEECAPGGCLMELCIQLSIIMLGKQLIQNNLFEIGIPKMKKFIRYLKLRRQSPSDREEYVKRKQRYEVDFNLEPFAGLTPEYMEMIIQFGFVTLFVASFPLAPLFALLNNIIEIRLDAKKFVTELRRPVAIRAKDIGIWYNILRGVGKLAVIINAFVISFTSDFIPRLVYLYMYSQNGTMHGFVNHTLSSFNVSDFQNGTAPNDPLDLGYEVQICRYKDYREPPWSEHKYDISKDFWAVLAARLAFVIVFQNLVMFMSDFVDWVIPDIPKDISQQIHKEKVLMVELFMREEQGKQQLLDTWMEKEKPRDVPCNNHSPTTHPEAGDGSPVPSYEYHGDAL
TMEM16A act = mouse TMEM16A channel activation, primary screen; HEK293 TMEM16A/YFP-H148Q/I152L, iodide quench fluorescence; stronger effect = lower value; B-score at 10 µM; AID 623877; actives 0.3% (n = 340,000); Q8BHY3;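 active = fluorescence-ratio B-score plate-corrected deviation score at least 3 library SD below zero, with starting fluorescence score within 5 deviations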;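 note: channel opened by trigger with iodide after compound preincubation; score built on the fluorescence ratio of max minus min over baseline; more negative score means more quench and so TMEM16A activation or potentiation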
CRFR2-BP ag = CRF-BP/CRF-R2 complex agonism | HEK293 CRF-R2/CRF-BP, calcium dye fluorescence (FLIPR); percent of saturating CRF peptide response | activation, % at 13.2 µM | actives 0.46% (n = 350,000) | AID 588473;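 active = activation of at least 50%, plus an integration ratio under a set limit after plate pattern correction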;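 note: plate controls were neutral control wells without compound for no effect and CRF at EC100 for full effect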
TAAR1 antag = antagonists of human TAAR1. Q96RJ0. CHO RD-HGA16 TAAR1, Fluo-8 calcium fluorescence, antagonist. inhibition, % at 3 µM. actives 1.5% (n = 360,000). AID 624466;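 active = inhibition above a per-plate cutoff, the mean inhibition of test compounds on that plate plus 3 SD, cut at about 49% in these data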;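 note: 0% = DMSO plus EC80 beta-PEA response and 100% = DMSO alone without agonist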
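System: CHO RD-HGA16 cells bearing hTAAR1. Reagent: EC80 β-phenethylamine stimulus. Schedule: seeding 17-24 h prior, 75-min 37 °C, 30-min RT dye loading. Signal: Fluo-8 intracellular calcium dye fluorescence, real-time kinetic reads. Read-out: % inhibition from peak post-agonist over basal fluorescence ratio. Benchmarks: vehicle wells and EC80 agonist wells. Replicates: n of 1.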
TAAR1 agonist = agonists of human TAAR1; CHO RD-HGA16 TAAR1, Fluo-8 calcium fluorescence; vehicle wells 0%, saturating PEA agonist 100%; activation, % at 3 µM; actives 0.99% (n = 360,000); AID 624467;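 active = activation above the mean activation of all test compounds in the run plus 3 SD, cut at about 38% in these data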
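Repeats: no replicates (n 1) | Material: CHO-derived RD-HGA16 cells with stable Gα16 and human TAAR1 | Technique: Kinetic Fluo-8 calcium fluorescence | Schedule: 17-24 h seeding, 75 min 37 °C dye, 30 min RT | Evaluation: % activation from peak over basal fluorescence ratio, DMSO-to-PEA scaled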
CRFR2-BP antag = antagonists of CRF-binding protein/CRF-R2 receptor complex; HEK293 CRF-R2/CRF-BP, CRF-induced calcium fluorescence; inhibition, % at 11.8 µM; actives 0.59% (n = 350,000); AID 588475;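 active = inhibition of the ligand-induced calcium signal above about 50% at the single tested concentration, limit read from the data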
* = called active by the depositor; i = inactive; x = no result given.

SMILES	ANO1 block	TMEM16A act	CRFR2-BP ag	TAAR1 antag	TAAR1 agonist	CRFR2-BP antag
COc1cc(/C=C2\SC(c3ccc(C)cc3)=NC2=O)ccc1O	i	i	50*	-18	2	-120
Cc1ccccc1OCC(=O)N/N=C/c1cccc(Oc2ccc([N+](=O)[O-])cc2[N+](=O)[O-])c1	i	i	0	9	1	-11
Cc1ccc(N(CC(=O)Nc2ccc(Br)c(C)c2)S(=O)(=O)c2c(C)[nH]c(=O)[nH]c2=O)cc1	i	i	-1	-9	5	-2
CCCCc1nc(N2CCN(C(=O)c3ccco3)CC2)c(C#N)c2c1CCCC2	100*	-4.8*	2	43	9	-11
CC(=O)Nc1ccc(N=Cc2c(O)c(C(=O)Nc3ccccc3)cc3ccccc23)cc1	i	x	115*	22	31	-88
C[C@@H]1CNC(=O)c2c(C(=O)Nc3ccc(CNC(=O)OC(C)(C)C)cc3)ncn21	x	x	2	50*	13	2
COc1ccc(CC(=O)O/N=C(\N)Cc2cccc3ccccc23)cc1	i	i	2	11	29	9
Cc1cccc(NC(=S)NNC(=O)c2cc3c(s2)CCC(C)C3)c1C (stereo not given)	i	i	-2	-7	0	-22
Cc1occc1C(=O)NNC(=S)NC(=O)COc1ccc(Cl)cc1Cl	100*	-5*	230*	-3	0	-251
Fc1ccc(NC(=S)NCCc2ccc(Cl)cc2)cc1	i	i	1	2	7	9
O=C(O)c1ccc(N=NNc2cccc([N+](=O)[O-])c2)cc1	i	i	-2	-13	6	4
CC(CCN1CCN(CCO)CC1)c1ccccc1 (stereo not given)	i	i	2	4	-1	-4
O=C(CNS(=O)(=O)c1cccc(Cl)c1)Nc1ccc(-c2nc3ccccc3s2)cc1	i	i	-1	4	4	21
Cc1cc(NC(=O)CCC(=O)N(CC(=O)NCC2CCCO2)c2ccc(C)c(C)c2)no1 (stereo not given)	i	i	0	-5	-1	6
CCOc1ccc(NC(=O)CN(C)C(=O)c2cc(-c3ccco3)nc3ccccc23)cc1OCC	x	i	0	52*	10	-2
COC1(OC)C=CC(=O)C=C1NC(=O)c1ccccc1OC(C)=O	i	i	0	-4	1	104*
N=C(N)SCc1cn(-c2ccccc2)nc1-c1ccc(Br)cc1	x	i	0	47	79*	-50
Cc1cc(C)cc(-n2cccc2/C=C2/C(=N)N3C(=NC2=O)SN=C3S(C)(=O)=O)c1	100*	i	1	30	0	50
O=C(CN(Cc1ccccc1)S(=O)(=O)c1ccc(F)cc1)NCc1cccnc1	i	i	-1	-8	2	-2
CC12CC3CC(C)(C1)CC(C(=O)NNC(=O)c1ccncc1)(C3)C2	i	i	0	-20	6	66*
N#Cc1c(SC(C(=O)O)c2ccccc2)nc2c(c1-c1cccs1)CCCC2 (stereo not given)	i	i	-2	-10	38*	11
CC(=O)Nc1ccc2ccccc2c1	i	i	3	x	x	19
O=C(NCc1cc(C(F)(F)F)ccc1Cl)c1cccc2c1C(=O)c1ccc(N3CCC(N4CCCCC4)CC3)cc1S2(=O)=O	x	x	31	59*	16	-22
CN(Cc1ccccc1)C(=O)CSc1n[nH]c(N)n1	i	i	-1	-14	1	-3
O=C(Nc1ccc(Cl)cc1)C1Cc2c(-c3ccccc3Oc3ccccc3)ccnc2O1 (stereo not given)	x	x	x	6	0	x
SMILES	ANO1 block	TMEM16A act	CRFR2-BP ag	TAAR1 antag	TAAR1 agonist	CRFR2-BP antag
Cc1ccc(S(=O)(=O)NNC(=O)Nc2ccc(C)c(C)c2)c(C)c1	i	i	0	-13	-1	2
Cc1ccc(S(=O)(=O)N2CCN(c3ncnc4scc(-c5ccccc5)c34)CC2)cc1	x	-31*	127*	-12	3	-103
NC(=S)n1[nH]c(-c2ccc([N+](=O)[O-])cc2)c(N=Nc2ccccc2[N+](=O)[O-])c1=O	x	i	7	-10	15	-75
CCOC(=O)c1c(CC(C)C)csc1NC(=O)C(C)C	25*	i	1	8	19	-12
Cc1ccc(N2C(=O)CN(Cc3ccccc3)C2=S)cc1C	i	i	0	-9	-4	1
Oc1ccc(-c2c(-c3ccsc3)sc3ccccc23)cc1	i	i	0	52*	4	11
Cc1nc2ccc(NS(=O)(=O)c3ccc(C)c(C)c3)cc2s1	i	i	-3	12	19	78*
CCc1nnc(NC(=O)CSc2nnc(Cc3cc(=O)[nH]c(=O)[nH]3)n2-c2cccc(OC)c2)s1	i	i	-3	14	0	-1
COC(CNC(=O)C1CCC(CNS(=O)(=O)c2c(C)cc(C)cc2C)CC1)OC (stereo not given)	i	i	-2	0	0	10
CN(CC(=O)NCCc1ccc(S(N)(=O)=O)cc1)CC(=O)Nc1ccccc1C(F)(F)F	x	i	-1	-12	3	11
O=C(NN=Cc1ccccc1C(=O)O)C(=O)NN=Cc1ccccc1C(=O)O	x	i	0	0	2	6
CC(C)(C)c1ccc(CC(=O)N2CCC2(C)C(=O)NS(=O)(=O)c2cccc(F)c2)cc1 (stereo not given)	x	x	x	-15	0	x
CCc1ccc(OC(C)C(=O)Nc2ccc(S(=O)(=O)Nc3nccs3)cc2)cc1 (stereo not given)	i	i	11	55*	45*	-5
CN(C)c1ccc(/C=C2\SC(=O)N(CC(O)Cn3c4ccccc4c4ccccc43)C2=O)cc1 (stereo not given)	i	i	96*	6	3	-103
Cc1ccc(-c2nnc(Nc3ccccc3)c3ccccc23)cc1S(=O)(=O)NCC1CCCO1 (stereo not given)	i	i	0	58*	17	-4
NS(=O)(=O)c1ccc(NC(=O)COC(=O)c2ncc(Cl)c(Cl)c2Cl)cc1	x	-5*	0	13	2	3
CN(CCCC(=O)NCCc1ccccc1)S(=O)(=O)c1ccc([N+](=O)[O-])cc1	i	i	-1	2	5	3
CNc1nc2cc([N+](=O)[O-])c([N+](=O)[O-])cc2nc1NC	i	i	65*	8	16	66*
Cc1ccc(C(=O)NC(=S)NCc2ccccc2)cc1	i	i	0	-7	2	1
COc1ccc(N2CCN(C(=O)c3ccc(Br)o3)CC2)cc1	i	i	-9	-19	-1	-16
